Test results from ChEMBL document CHEMBL1128473, “[(Biaryloxy)alkyl]isoxazoles: picornavirus inhibitors” (J Med Chem, 1995).
≈ marks a conversion by molar mass, not a printed value.

Legend:
Human rhinovirus sp. = assay: Concentration inhibiting 50% of the serotypes tested to 50% of the viral concentration of untreated controls following 72 hr of exposure; type: functional
Summary of the method: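 Tissue culture infectious dose (TCID50) assay against a panel of 10 human rhinovirus serotypes. For each serotype, the viral concentration was compared with untreated controls after 72 h of compound exposure. MIC50 is the compound concentration at which half of the serotypes tested are reduced to 50% of the untreated-control viral concentration.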

[1] = Metabolic stability expressed as half life values was monitored in vitro liver microsomal assay.; type: ADME, Microsome; settings: liver microsomes

MIC50 (Human rhinovirus sp.) [µM]	half-life [1] [h]	Compound
0.23 (≈ 0.0772 µg/mL)	> 3.33	Cc1cccc(-c2cc(C)c(OCCCc3cc(C)no3)c(C)c2)c1
0.26 (≈ 0.0901 µg/mL)		Cc1cc(CCCOc2c(C)cc(-c3ccc(C#N)cc3)cc2C)on1
0.28 (≈ 0.0984 µg/mL)		COc1ccc(-c2cc(C)c(OCCCc3cc(C)no3)c(C)c2)cc1

The next lines start with the compound.

Compound	MIC50 (Human rhinovirus sp.) [µM]	half-life [1] [h]
Cc1cc(CCCOc2c(C)cc(-c3cccc(F)c3)cc2C)on1	0.32 (≈ 0.109 µg/mL)	
Cc1cc(CCCOc2c(C)cc(-c3ccc(F)c(F)c3)cc2C)on1	0.16 (≈ 0.0572 µg/mL)	
